PostGolgi ctrl: growth of the yeast control strain, post-Golgi counter-screen | hit rate 5% among 98,000 | efflux-deficient yeast background strain, growth absorbance A615, 16 h | AID 738 | inhibition, % at 10 µM
PostGolgi yeast: growth inhibition of a yeast mutant, post-Golgi transport screen. inhibition, % at 10 µM. post-Golgi transport phenotypic cell assay. AID 739. hit rate 0.9% among 98,000;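 note: yeast cells grown in 1536-well plates; yeast grown about 18 h at 30C before absorbance read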
PLAP activator: activators of human placental alkaline phosphatase; P05187; purified PLAP enzyme, luminescent substrate read-out; active compounds read high; activation fold at 20 µM; hit rate 1.2% among 96,000; in the data active = activation fold above about 2
Target sequence (P05187 whole entry, looked up): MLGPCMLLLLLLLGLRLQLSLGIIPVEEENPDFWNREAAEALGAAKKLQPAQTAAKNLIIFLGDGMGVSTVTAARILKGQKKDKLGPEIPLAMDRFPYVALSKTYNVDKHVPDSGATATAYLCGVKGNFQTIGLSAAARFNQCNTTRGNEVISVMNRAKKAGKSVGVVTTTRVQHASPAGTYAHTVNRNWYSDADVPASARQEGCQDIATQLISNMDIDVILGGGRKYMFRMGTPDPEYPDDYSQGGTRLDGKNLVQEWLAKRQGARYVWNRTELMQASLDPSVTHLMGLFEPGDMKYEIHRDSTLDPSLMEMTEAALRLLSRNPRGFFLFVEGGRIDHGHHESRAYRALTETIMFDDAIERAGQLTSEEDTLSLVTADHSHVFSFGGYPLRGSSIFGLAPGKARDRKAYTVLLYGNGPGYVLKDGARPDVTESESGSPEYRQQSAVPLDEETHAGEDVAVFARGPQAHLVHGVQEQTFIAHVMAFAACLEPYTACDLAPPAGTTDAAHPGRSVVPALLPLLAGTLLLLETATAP
Ecoli tolC: E. coli tolC mutant growth inhibition; hit rate 2.2% among 65,000; growth inhibition, % at 10 µM (by protocol); E. coli BW25113 tolC mutant growth, OD615;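 active = growth inhibition at or above a cutoff equal to the mean over every tested compound plus 3 SD, cut at about 60% in these data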;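 note: growth measured after 20 h incubation at 37 °C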
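Test system: E. coli BW25113 ΔtolC::kan bacteria; incubation: 37 °C, 20 h exposure; medium: LB broth supplemented with 50 µg/mL kanamycin; read-out basis: percent growth inhibition; signal: A615 absorbance measurement; compound: 10 µM final, single dose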
E coli WT exp: blocks growth of wild type E. coli BW25113. OD600 absorbance. growth inhibition, % at 100 µM. hit rate 0.15% among 98,000. AID 710;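 active = growth inhibition above about 50% at one test dose, limit read from the data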;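 note: growth measured after 20 h incubation at 37 °C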
An asterisk follows results filed as active; · = not tested or not shown; ! = a repeat was not active. A selection: hits, their analogues and other compounds. The true share with any hit is near 7.2%. Cut-off read from the data, not from the text of the source, unless noted: active = inhibition above about 30%; inactive = the rest.

SMILES | PostGolgi ctrl | PostGolgi yeast | PLAP activator | Ecoli tolC | E coli WT exp
O=C(N/N=C/c1cccc(Oc2ccccc2)c1)c1cccc(Br)c1 | 31* | 1 | 1.1 | · | -29
Cc1nc(COC(=O)c2ccc(S(=O)(=O)N3CCCC3)cc2)cs1 | -3 | -7 | 1.2 | 6 | 4
Cn1c(=O)n(C/C=C/c2ccccc2)c(=O)c2c1nc1n2CCCN1Cc1ccccc1 | 32* | -1 | 1.2 | 24 | -8
Clc1ccc(OCc2nnc(SCc3nnc(-c4ccccc4)o3)o2)c(Cl)c1 | 41* | 5 | 1.7 | 60 | -11
Cc1ccc2cc(CN(C)C(=O)C3CCCO3)c(=O)[nH]c2c1 (stereo not drawn) | -1 | -9 | 1 | -15 | 5
O=C(Nc1cccc2cccnc12)c1cccnc1 | 13 | -2 | 0.9 | 0 | 5
O=S(=O)(c1cnc[nH]1)N1CCc2ccccc21 | 2 | 5 | 0.8 | 14 | 7
O=C(c1c[nH]c2ccccc12)C(O)C(c1ccccc1)N1CCOCC1 (stereo not drawn) | 7 | -1 | 0.8 | -2 | 5
COc1ccc(CN(C#N)c2nc(SC)nc(N(C)C)n2)cc1 | 41* | -9 | 1.5 | 4 | -19
CC1CCN(c2nc3c(c(=O)n(C)c(=O)n3C)n2CCSc2nc3ccccc3s2)CC1 | 36* | 16 | 1.4 | 8 | -2
O=C(NC(=S)NNC(=O)c1cccs1)c1ccco1 | -2 | -16 | 2.2* | · | 67*
O=C(CSc1nnc(Cn2c(=O)sc3ccccc32)n1-c1ccccc1)Nc1nccs1 | 13 | 15 | 1.3 | -2 | 6
COCCCNC(=O)C1C2C=CC3(CN(Cc4ccc(C)cc4)C(=O)C13)O2 (stereo not drawn) | 33* | -7 | 1.2 | -11 | 3
O=C(CSc1nnc(-c2cccs2)n1-c1cccc(Cl)c1)c1cccc2c1OCCO2 | 9 | 9 | 1.2 | · | -1
CCOC(=O)C1CCCc2c1[nH]c1c(C(N)=O)cccc21 (stereo not drawn) | 34* | 7 | 1.6 | · | -3
CC1CCC(C(=O)c2c(O)c3ccccc3oc2=O)CC1 (stereo not drawn) | 4 | 9 | 1 | · | 8
CN(C)CCCN1C(=O)C(=O)/C(=C(/O)c2ccc(S(=O)(=O)N(C)C)cc2)C1c1ccncc1 (stereo not drawn) | · | · | · | -10 | ·
Cc1ccc(N(C(=O)CCC(=O)Nc2cc(C)on2)C(C(=O)NC2CCCC2)c2cccs2)cc1 (stereo not drawn) | 36* | 0 | 0.9 | · | -2
CCn1c(SCC(=O)Nc2nc3ccc(C)cc3s2)nc2c(c1=O)SC(C)C2 (stereo not drawn) | 84* | 13 | 1.2 | 37 | -10
CCN(CC)S(=O)(=O)c1ccc(NC(=O)CCC2CCCCC2)cc1 | 26 | -4 | 2.9* | · | -6
COc1ccc(S(=O)(=O)N(Cc2cccs2)C2CCCC2)cc1 | 31* | -11 | 0.9 | 66* | -2
Cc1cccc(NC(=S)N/N=C/c2ccc([N+](=O)[O-])s2)c1 | 96* | 44* | 0.9 | · | 4
O=C(N/N=C/c1ccc(O)c(O)c1O)/C(=C/c1ccc([N+](=O)[O-])cc1)NC(=O)c1ccccc1 | -8 | -13 | 1.9 | · | 39
O=c1c2ccccc2nc(SCc2nnc(-c3ccccc3Br)o2)n1-c1ccccc1 | 39* | -1 | · | 24 | -18
O=C(c1ccc(Br)o1)N(Cc1ccccc1)c1ccccn1 | 6 | 3 | 0.9 | 15 | 0
SMILES | PostGolgi ctrl | PostGolgi yeast | PLAP activator | Ecoli tolC | E coli WT exp
CCOC(=O)c1c(CN2CCCCC2)oc2ccc(OC)cc12 | 4 | 6 | 1.5 | -2 | 8
O=c1[nH]c(SCc2ccc(Cl)cc2)nc2c1CCC2 | 17 | 1 | 1.1 | 7 | -9
COC(=O)c1cc(C(=O)OC)cc(S(=O)(=O)Nc2ccc(Cl)c(N)c2)c1 | 14 | 15 | 0.8 | · | -2
CCCCn1c(=NC(=O)c2ccco2)c(C(=O)OCC)cc2c(=O)n3ccccc3nc21 | 6 | 4 | 1.1 | 6 | -5
COc1cccc(-c2nc(-c3ccccc3)no2)c1 | 4 | 10 | 0.9 | 99* | 3
CCCOc1ccc(C(=O)NNC(=S)NC(C)=O)cc1 | 32* | 47* | 1.4 | · | 88*
O=C(CCCCCn1c(=O)[nH]c2ccsc2c1=O)N1CCN(C2CCCCC2)CC1 | -3 | -3 | 1.6 | -10 | -1
CCN(Cc1nc2ccccc2c(=O)[nH]1)Cc1nc2cc(OC)c(OC)cc2c(=O)[nH]1 | 15 | 8 | 2.2* | -6 | -5
O=C(Nc1cccc(-c2nnc(-c3ccccc3)o2)c1)c1ccc(Br)o1 | 38* | -6 | 0.9 | 84* | -12
Cc1nc2cc(NCc3nc4ccccc4n3Cc3ccccc3)ccc2n1C | 7 | 18 | 1.5 | 36 | 6
CCN(CC)c1ccc(-c2nnc(SCC(=O)Nc3ccccc3C#N)n2-c2ccccc2)cc1 | 7 | -5 | 1.3 | · | -1
CN=C(c1ccco1)n1c(=S)nc(-c2ccco2)n(C)c1=S | 11 | 0 | 2.7* | -3 | -5
Cc1nc(NC(=O)c2ccco2)sc1-c1csc(Nc2ccc(Cl)cc2)n1 | 39* | -7 | 1 | · | -14
COc1ccc(Cc2c(N)nc(N)nc2N)cc1 | 3 | 4 | 1.1 | · | 15
Cc1nnc(NC(=O)c2ccc(S(=O)(=O)N(C)Cc3ccccc3)cc2)o1 | 11 | 0 | 1.6 | 74* | -1
CCc1ccc(NC(=O)CSc2nnc(SCC(=O)Nc3ccc(CC)cc3)n2N)cc1 | -7 | -2 | 0.8 | · | -5
Cc1sc(-c2ccncc2)nc1OC(=O)c1ccc(Cl)cc1 | 36* | 0 | 1 | · | -16
OCCNc1ncnc2c1c(-c1ccccc1)c(-c1ccccc1)n2Cc1ccco1 | 33* | 27 | 2* | 5 | -5
COc1ccccc1Cn1c(=O)c2ccccc2n2c(SCc3csc(C)n3)nnc12 | 15 | -14 | 1.7 | -5 | 1
O=C(N/N=C/c1cn(-c2ccccc2)nc1-c1ccc(F)cc1)c1ccc2c(c1)OCO2 | 12 | 12 | 1.1 | · | -4
COCCn1c(=O)c2c(nc3n2CCN3c2ccc(C)cc2)n(C)c1=O | 6 | -4 | 1.2 | -8 | 2
Brc1ccc2ncnc(NCc3ccco3)c2c1 | 13 | -7 | 0.8 | 4 | 9
N#C/C(=N\Nc1ccc(Cl)cc1)C(=O)c1ccccc1 | 79* | 7 | 1.4 | · | -2
CN(C)c1ccnc2sc(C(=O)NCc3ccccc3)c(N)c12 | 63* | 13 | 1 | 20 | -12
CCC(C(=O)NC(C)(C)C)N(C(=O)Cn1nnc(-c2cccs2)n1)c1cnc2ccccc2c1 (stereo not drawn) | -1 | -2 | 1.5 | · | -6
SMILES | PostGolgi ctrl | PostGolgi yeast | PLAP activator | Ecoli tolC | E coli WT exp
Clc1ccc(OCc2nc(-c3ccncc3)no2)c(Br)c1 | 79* | 46* | 1.3 | 27 | 19
CN(CCc1ccccn1)c1ncnc2[nH]ncc12 | 2 | 9 | 2.1* | -26 | -2
COc1ccc(N(CC(=O)NCc2cccs2)S(=O)(=O)c2c(C)n[nH]c2C)cc1 | 0 | -2 | 1.9 | -8 | 3
CCOC(=O)Cc1cc(OC)c(OC)cc1Cc1cc(OC)c(OC)cc1CC(=O)OCC | 13 | 2 | 1.4 | · | -8
CCOC(=O)c1sc2nc(NC(=O)c3cccs3)sc2c1C | · | · | · | 7 | ·
O=C(NCCc1ccccc1)C1CCCN(S(=O)(=O)c2cccs2)C1 (stereo not drawn) | 7 | 0 | 0.9 | 6 | 6
Cc1ccc(-n2c(C)cc(/C=N/NC(=O)CN(c3ccc(C)cc3C)S(C)(=O)=O)c2C)cc1 | 1 | 8 | 1.5 | · | 2

Assay outcomes (PubChem BioAssay)
